Laboratory results taken from ChEMBL document CHEMBL4152256, “Structure-activity relationship of new antimalarial 1-aryl-3-susbtituted propanol derivatives: Synthesis, preliminary toxicity profiling, parasite life cycle stage studies, target exploration, and targeted delivery” (Eur J Med Chem, 2018).

Columns and labels:
[1] = Genotoxicity in Salmonella typhimurium TA1535 harboring pSK1002 assessed as umu gene induction at 0.002 mg/ml in absence of Sprague-Dawley rat liver S9 fraction after by SOS/umu assay relative to control; format: toxicity, organism-based; conditions: salmonella enterica subsp. enterica serovar typhimurium, read-out: FC
[2] = Genotoxicity in Salmonella typhimurium TA1535 harboring pSK1002 assessed as umu gene induction at 0.125 mg/ml in presence of Sprague-Dawley rat liver S9 fraction after by SOS/umu assay relative to control; format: toxicity, organism-based; conditions: salmonella enterica subsp. enterica serovar typhimurium, read-out: FC
[3] = Genotoxicity in Salmonella typhimurium TA1535 harboring pSK1002 assessed as survival at 0.002 mg/ml in presence of Sprague-Dawley rat liver S9 fraction after by SOS/umu assay relative to control; format: toxicity, organism-based; conditions: salmonella enterica subsp. enterica serovar typhimurium, read-out: Survival
[4] = Genotoxicity in Salmonella typhimurium TA1535 harboring pSK1002 assessed as survival at 0.125 mg/ml in presence of Sprague-Dawley rat liver S9 fraction after by SOS/umu assay relative to control; format: toxicity, organism-based; conditions: salmonella enterica subsp. enterica serovar typhimurium, read-out: Survival
[5] = Genotoxicity in Salmonella typhimurium TA1535 harboring pSK1002 assessed as umu gene induction at 0.016 mg/ml in presence of Sprague-Dawley rat liver S9 fraction after by SOS/umu assay relative to control; format: toxicity, organism-based; conditions: salmonella enterica subsp. enterica serovar typhimurium, read-out: FC
[6] = Cytotoxicity against human HepG2A16 cells by MTT assay; format: cell-based; conditions: HepG2A16 cells
Outline: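 MTT viability assay on HepG2-A16 cells, giving CC50 values.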

[7] = Genotoxicity in Salmonella typhimurium TA1535 harboring pSK1002 assessed as survival at 0.063 mg/ml in absence of Sprague-Dawley rat liver S9 fraction after by SOS/umu assay relative to control; format: toxicity, organism-based; conditions: salmonella enterica subsp. enterica serovar typhimurium, read-out: Survival
[8] = Genotoxicity in Salmonella typhimurium TA1535 harboring pSK1002 assessed as survival at 0.016 mg/ml in absence of Sprague-Dawley rat liver S9 fraction after by SOS/umu assay relative to control; format: toxicity, organism-based; conditions: salmonella enterica subsp. enterica serovar typhimurium, read-out: Survival
[9] = Genotoxicity in Salmonella typhimurium TA1535 harboring pSK1002 assessed as umu gene induction at 0.016 mg/ml in absence of Sprague-Dawley rat liver S9 fraction after by SOS/umu assay relative to control; format: toxicity, organism-based; conditions: salmonella enterica subsp. enterica serovar typhimurium, read-out: FC
[10] = Genotoxicity in Salmonella typhimurium TA1535 harboring pSK1002 assessed as umu gene induction at 0.001 mg/ml in absence of Sprague-Dawley rat liver S9 fraction after by SOS/umu assay relative to control; format: toxicity, organism-based; conditions: salmonella enterica subsp. enterica serovar typhimurium, read-out: FC
[11] = Genotoxicity in Salmonella typhimurium TA1535 harboring pSK1002 assessed as umu gene induction at 0.031 mg/ml in presence of Sprague-Dawley rat liver S9 fraction after by SOS/umu assay relative to control; format: toxicity, organism-based; conditions: salmonella enterica subsp. enterica serovar typhimurium, read-out: FC
[12] = Genotoxicity in Salmonella typhimurium TA1535 harboring pSK1002 assessed as umu gene induction at 0.001 mg/ml in presence of Sprague-Dawley rat liver S9 fraction after by SOS/umu assay relative to control; format: toxicity, organism-based; conditions: salmonella enterica subsp. enterica serovar typhimurium, read-out: FC
[13] = Genotoxicity in Salmonella typhimurium TA1535 harboring pSK1002 assessed as survival at 0.125 mg/ml in absence of Sprague-Dawley rat liver S9 fraction after by SOS/umu assay relative to control; format: toxicity, organism-based; conditions: salmonella enterica subsp. enterica serovar typhimurium, read-out: Survival
[14] = Selectivity index, ratio of CC50 for human HepG2A16 cells by MTT assay to IC50 for multidrug-resistant Plasmodium falciparum FCR-3; format: toxicity; conditions: HepG2A16 cells, read-out: Ratio CC50/IC50
Outline: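 HepG2-A16 human hepatoma cells were tested by MTT viability assay to give CC50. Blood-stage activity was measured against the multidrug-resistant P. falciparum FCR-3 strain by [3H]-hypoxanthine incorporation to give IC50. SI = CC50 HepG2 / FCR-3 IC50.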

[15] = Genotoxicity in Salmonella typhimurium TA1535 harboring pSK1002 assessed as umu gene induction at 0.008 mg/ml in presence of Sprague-Dawley rat liver S9 fraction after by SOS/umu assay relative to control; format: toxicity, organism-based; conditions: salmonella enterica subsp. enterica serovar typhimurium, read-out: FC
[16] = Genotoxicity in Salmonella typhimurium TA1535 harboring pSK1002 assessed as umu gene induction at 0.063 mg/ml in absence of Sprague-Dawley rat liver S9 fraction after by SOS/umu assay relative to control; format: toxicity, organism-based; conditions: salmonella enterica subsp. enterica serovar typhimurium, read-out: FC
[17] = Genotoxicity in Salmonella typhimurium TA1535 harboring pSK1002 assessed as survival at 0.004 mg/ml in absence of Sprague-Dawley rat liver S9 fraction after by SOS/umu assay relative to control; format: toxicity, organism-based; conditions: salmonella enterica subsp. enterica serovar typhimurium, read-out: Survival
[18] = Genotoxicity in Salmonella typhimurium TA1535 harboring pSK1002 assessed as survival at 0.002 mg/ml in absence of Sprague-Dawley rat liver S9 fraction after by SOS/umu assay relative to control; format: toxicity, organism-based; conditions: salmonella enterica subsp. enterica serovar typhimurium, read-out: Survival
[19] = Genotoxicity in Salmonella typhimurium TA1535 harboring pSK1002 assessed as umu gene induction at 0.004 mg/ml in presence of Sprague-Dawley rat liver S9 fraction after by SOS/umu assay relative to control; format: toxicity, organism-based; conditions: salmonella enterica subsp. enterica serovar typhimurium, read-out: FC
[20] = Genotoxicity in Salmonella typhimurium TA1535 harboring pSK1002 assessed as umu gene induction at 0.004 mg/ml in absence of Sprague-Dawley rat liver S9 fraction after by SOS/umu assay relative to control; format: toxicity, organism-based; conditions: salmonella enterica subsp. enterica serovar typhimurium, read-out: FC
[21] = Genotoxicity in Salmonella typhimurium TA1535 harboring pSK1002 assessed as survival at 0.001 mg/ml in presence of Sprague-Dawley rat liver S9 fraction after by SOS/umu assay relative to control; format: toxicity, organism-based; conditions: salmonella enterica subsp. enterica serovar typhimurium, read-out: Survival
[22] = Genotoxicity in Salmonella typhimurium TA1535 harboring pSK1002 assessed as umu gene induction at 0.063 mg/ml in presence of Sprague-Dawley rat liver S9 fraction after by SOS/umu assay relative to control; format: toxicity, organism-based; conditions: salmonella enterica subsp. enterica serovar typhimurium, read-out: FC
[23] = Genotoxicity in Salmonella typhimurium TA1535 harboring pSK1002 assessed as umu gene induction at 0.002 mg/ml in presence of Sprague-Dawley rat liver S9 fraction after by SOS/umu assay relative to control; format: toxicity, organism-based; conditions: salmonella enterica subsp. enterica serovar typhimurium, read-out: FC
[24] = Genotoxicity in Salmonella typhimurium TA1535 harboring pSK1002 assessed as survival at 0.004 mg/ml in presence of Sprague-Dawley rat liver S9 fraction after by SOS/umu assay relative to control; format: toxicity, organism-based; conditions: salmonella enterica subsp. enterica serovar typhimurium, read-out: Survival
[25] = Genotoxicity in Salmonella typhimurium TA1535 harboring pSK1002 assessed as umu gene induction at 0.125 mg/ml in absence of Sprague-Dawley rat liver S9 fraction after by SOS/umu assay relative to control; format: toxicity, organism-based; conditions: salmonella enterica subsp. enterica serovar typhimurium, read-out: FC
[26] = Genotoxicity in Salmonella typhimurium TA1535 harboring pSK1002 assessed as umu gene induction at 0.008 mg/ml in absence of Sprague-Dawley rat liver S9 fraction after by SOS/umu assay relative to control; format: toxicity, organism-based; conditions: salmonella enterica subsp. enterica serovar typhimurium, read-out: FC
[27] = Genotoxicity in Salmonella typhimurium TA1535 harboring pSK1002 assessed as survival at 0.063 mg/ml in presence of Sprague-Dawley rat liver S9 fraction after by SOS/umu assay relative to control; format: toxicity, organism-based; conditions: salmonella enterica subsp. enterica serovar typhimurium, read-out: Survival
[28] = Genotoxicity in Salmonella typhimurium TA1535 harboring pSK1002 assessed as survival at 0.016 mg/ml in presence of Sprague-Dawley rat liver S9 fraction after by SOS/umu assay relative to control; format: toxicity, organism-based; conditions: salmonella enterica subsp. enterica serovar typhimurium, read-out: Survival
[29] = Genotoxicity in Salmonella typhimurium TA1535 harboring pSK1002 assessed as survival at 0.031 mg/ml in presence of Sprague-Dawley rat liver S9 fraction after by SOS/umu assay relative to control; format: toxicity, organism-based; conditions: salmonella enterica subsp. enterica serovar typhimurium, read-out: Survival

| Structure (SMILES) | fold induction at 0.002 mg/ml [1] | fold induction at 0.125 mg/ml [2] | viability at 0.002 mg/ml [3] [%] | viability at 0.125 mg/ml [4] [%] | fold induction at 0.016 mg/ml [5] | CC50 [6] [µM] | viability at 0.063 mg/ml [7] [%] | viability at 0.016 mg/ml [8] [%] | fold induction at 0.016 mg/ml [9] | fold induction at 0.001 mg/ml [10] | fold induction at 0.031 mg/ml [11] | fold induction at 0.001 mg/ml [12] | viability at 0.125 mg/ml [13] [%] | selectivity ratio [14] | fold induction at 0.008 mg/ml [15] | fold induction at 0.063 mg/ml [16] | viability at 0.004 mg/ml [17] [%] | viability at 0.002 mg/ml [18] [%] | fold induction at 0.004 mg/ml [19] | fold induction at 0.004 mg/ml [20] | other results |
| --- | --- | --- | --- | --- | --- | --- | --- | --- | --- | --- | --- | --- | --- | --- | --- | --- | --- | --- | --- | --- | --- |
| OC(CCN1CC=C(c2ccc(F)cc2)CC1)c1ccc2c(c1)OCO2 (stereo not given) | 0.8 | 1 | 108 | 99.6 | 1 | 165 | 96.6 | 92.5 | 0.9 | 0.5 | 0.7 | 0.7 | 116 | 97 | 1 | 0.9 | 114 | 122 | 0.9 | 0.8 | viability at 0.001 mg/ml [21]: 111%; fold induction at 0.063 mg/ml [22]: 0.9; fold induction at 0.002 mg/ml [23]: 1; viability at 0.004 mg/ml [24]: 105%; fold induction at 0.125 mg/ml [25]: 0.8; fold induction at 0.008 mg/ml [26]: 0.7; viability at 0.063 mg/ml [27]: 105%; viability at 0.016 mg/ml [28]: 92%; viability at 0.031 mg/ml [29]: 137% |
| COc1ccccc1C1=CCN(CCC(O)c2ccc(F)c3ccccc23)CC1 (stereo not given) | 0.9 | 0.7 | 101 | 79.1 | 0.8 | 17.7 | 90.7 | 50.6 | 1.2 | 0.9 | 0.5 | 0.8 | 114 | 14 | 0.7 | 0.5 | 76.7 | 86.6 | 0.8 | 0.9 | viability at 0.001 mg/ml [21]: 106%; fold induction at 0.063 mg/ml [22]: 0.6; fold induction at 0.002 mg/ml [23]: 0.9; viability at 0.004 mg/ml [24]: 91.1%; fold induction at 0.125 mg/ml [25]: 0.4; fold induction at 0.008 mg/ml [26]: 0.8; viability at 0.063 mg/ml [27]: 76%; viability at 0.016 mg/ml [28]: 84%; viability at 0.031 mg/ml [29]: 124% |
| OC(CCN1CCN(C(c2ccccc2)c2ccccc2)CC1)c1ccc(F)c(F)c1 (stereo not given) | 0.9 | 0.7 | 92.2 | 117 | 0.8 | 54.3 | 28 | 36.7 | 2 | 0.6 | 0.8 | 0.6 | 24.1 | 147 | 0.8 | 4 | 102 | 104 | 0.9 | 1 | viability at 0.001 mg/ml [21]: 98.5%; fold induction at 0.063 mg/ml [22]: 0.8; fold induction at 0.002 mg/ml [23]: 0.8; viability at 0.004 mg/ml [24]: 87.6%; fold induction at 0.125 mg/ml [25]: 1.4; fold induction at 0.008 mg/ml [26]: 1.2; viability at 0.063 mg/ml [27]: 112%; viability at 0.016 mg/ml [28]: 94.9%; viability at 0.031 mg/ml [29]: 103% |
| Oc1ccc(C(O)CCN2CC=C(c3ccc(F)cc3)CC2)cc1 (stereo not given) | 1 | 0.4 | 112 | 103 | 1.2 | 253 | 123 | 94.8 | 1.2 | 1.2 | 1.8 | 0.5 | 112 | 88 | 0.6 | 0.5 | 97.1 | 98.6 | 0.5 | 1 | viability at 0.001 mg/ml [21]: 102%; fold induction at 0.063 mg/ml [22]: 0.4; fold induction at 0.002 mg/ml [23]: 1.4; viability at 0.004 mg/ml [24]: 112%; fold induction at 0.125 mg/ml [25]: 0.5; fold induction at 0.008 mg/ml [26]: 1.1; viability at 0.063 mg/ml [27]: 118%; viability at 0.016 mg/ml [28]: 120%; viability at 0.031 mg/ml [29]: 110% |
| OC(CCN1CCN(c2ccccc2C(F)(F)F)CC1)c1ccc(F)cc1 (stereo not given) | 0.8 | 1.9 | 90.4 | 21.3 | 0.9 | 1.35 | 28.6 | 99.8 | 0.8 | 0.9 | 1 | 1.1 | 25.4 | 1 | 1 | 1.3 | 107 | 110 | 1.1 | 0.9 | viability at 0.001 mg/ml [21]: 84.6%; fold induction at 0.063 mg/ml [22]: 0.8; fold induction at 0.002 mg/ml [23]: 1; viability at 0.004 mg/ml [24]: 92.9%; fold induction at 0.125 mg/ml [25]: 1.2; fold induction at 0.008 mg/ml [26]: 0.8; viability at 0.063 mg/ml [27]: 89%; viability at 0.016 mg/ml [28]: 87.9%; viability at 0.031 mg/ml [29]: 86.7% |
